Measurements reported in ChEMBL document CHEMBL3352270, “Antimalarial activity of abietane ferruginol analogues possessing a phthalimide group” (Bioorg Med Chem Lett, 2014).
pEC50, pIC50: −log10 of the molar value. In brackets after ≈: the same amount, converted by molar mass.

Experiments:
[1] = test system: Plasmodium falciparum; assay: microbe, parasite or virus in culture; type: functional, organism-based; conditions: 3D7, 72 h
[2] = Selectivity index, ratio of cytotoxic EC50 against human cells to EC50 for Plasmodium falciparum 3D7; conditions: human cells (cell line not named)
[3] = test system: HepG2; assay: Cytotoxicity against human HepG2 cells; type: functional, cell-based
[4] = test system: Raji; assay: Cytotoxicity against human Raji cells; type: functional, cell-based
[5] = test system: BJ; assay: Cytotoxicity against human BJ cells; type: ADME, cell-based
[6] = test system: HEK293; assay: Cytotoxicity against HEK293 cells; type: functional, cell-based; conditions: Homo sapiens
[7] = test system: Plasmodium falciparum; assay: microbe, parasite or virus in culture; type: functional, organism-based; conditions: K1, 72 h
[8] = Selectivity index, ratio of cytotoxic EC50 against human cells to EC50 for Plasmodium falciparum K1; conditions: human cells (cell line not named)
[9] = test system: Plasmodium falciparum; assay: Antimalarial activity against Plasmodium falciparum K1; type: functional, organism-based
Summary of the method: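 Chloroquine-resistant K1 strain of P. falciparum; […].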

[10] = test system: Plasmodium falciparum; assay: Antimalarial activity against Plasmodium falciparum D10; type: functional
[11] = Selectivity index, ratio of cytotoxicity against CHO cells to IC50 for Plasmodium falciparum K1; type: toxicity, cell-based; conditions: hamster, read-out: Selectivity Index
[12] = Selectivity index, ratio of cytotoxicity against CHO cells to IC50 for Plasmodium falciparum D10; type: toxicity, cell-based; conditions: hamster, read-out: Selectivity Index
[13] = Selectivity index, ratio of cytotoxicity against human HepG2 cells to IC50 for Plasmodium falciparum K1; type: toxicity, cell-based; conditions: read-out: Selectivity Index
[14] = Selectivity index, ratio of cytotoxicity against human HepG2 cells to IC50 for Plasmodium falciparum D10; type: toxicity, cell-based; conditions: read-out: Selectivity Index
[15] = test system: Plasmodium falciparum; assay: Antimalarial activity against Plasmodium falciparum D6; type: functional, organism-based
[16] = test system: Plasmodium falciparum; assay: Antimalarial activity against chloroquine-sensitive Plasmodium falciparum D6; type: functional, organism-based
[17] = test system: Plasmodium falciparum; assay: Antimalarial activity against chloroquine-resistant Plasmodium falciparum W2; type: functional, organism-based
[18] = test system: Plasmodium falciparum; assay: Antimalarial activity against chloroquine-resistant Plasmodium falciparum K1; type: functional, organism-based
[19] = Selectivity index, ratio of cytotoxicity against rat L6 cells to IC50 for Plasmodium falciparum K1; type: toxicity, cell-based; conditions: read-out: Selectivity Index

Row | SMILES | pEC50 [1] | selectivity ratio [2] | pEC50 [3] | pEC50 [4] | pEC50 [5] | pEC50 [6] | pEC50 [7] | selectivity ratio [8] | IC50 [9] | IC50 [10] | selectivity ratio [11] | selectivity ratio [12] | selectivity ratio [13] | selectivity ratio [14] | IC50 [15] | IC50 [16] | IC50 [17] | pIC50 [18] | selectivity ratio [19]
1 | CC(C)c1ccc2c(c1)CC[C@H]1[C@](C)(CN3C(=O)c4ccccc4C3=O)CCC[C@]21C | 5.87 | > 18.4 | < 4.60 | < 4.60 | < 4.60 | < 4.60 | 4.82 | – | – | – | – | – | – | – | – | – | – | – | –
2 | CC(=O)c1cc2c(cc1C(C)C)CC[C@H]1[C@](C)(CN3C(=O)c4ccccc4C3=O)CCC[C@]21C | 7.07 | > 290 | < 4.60 | < 4.60 | < 4.60 | < 4.60 | 6.70 | > 124 | – | – | – | – | – | – | – | – | – | – | –
3 | CC(=O)Oc1cc2c(cc1C(C)C)CC[C@H]1[C@](C)(CN3C(=O)c4ccccc4C3=O)CCC[C@]21C | 5.68 | > 12 | < 4.60 | < 4.60 | < 4.60 | < 4.60 | 4.82 | – | – | – | – | – | – | – | – | – | – | – | –
4 | CC(C)c1cc2c(cc1O)[C@@]1(C)CCC[C@@](C)(CN3C(=O)c4ccccc4C3=O)[C@@H]1CC2 | 4.82 | – | < 4.60 | < 4.60 | < 4.60 | < 4.60 | 5.40 | > 6.3 | – | – | – | – | – | – | – | – | – | – | –
5 | CC(C)c1cc2c(cc1O)[C@@]1(C)CCC[C@@](C)(CN)[C@@H]1CC2 | 5.18 | 2.6 | < 4.60 | < 4.60 | 4.76 | < 4.60 | 4.82 | – | – | – | – | – | – | – | – | – | – | – | –
6 | CC(C)c1cc2c(cc1O)[C@@]1(C)CCC[C@@](C)(CN3C(=O)c4c(Cl)c(Cl)c(Cl)c(Cl)c4C3=O)[C@@H]1CC2 | 4.82 | – | < 4.60 | < 4.60 | < 4.60 | < 4.60 | 4.82 | – | – | – | – | – | – | – | – | – | – | – | –
7 | CC(=O)Oc1cc2c(cc1C(C)C)CC[C@H]1[C@](C)(CN3C(=O)c4c(Cl)c(Cl)c(Cl)c(Cl)c4C3=O)CCC[C@]21C | 4.82 | – | < 4.60 | < 4.60 | < 4.60 | < 4.60 | 4.82 | – | – | – | – | – | – | – | – | – | – | – | –
8 | CC(=O)Oc1cc2c(cc1C(C)C)C(=O)C[C@H]1[C@](C)(CN3C(=O)c4c(Cl)c(Cl)c(Cl)c(Cl)c4C3=O)CCC[C@]21C | 4.82 | – | < 4.60 | < 4.60 | < 4.60 | < 4.60 | 4.82 | – | – | – | – | – | – | – | – | – | – | – | –
9 | CC(=O)Oc1cc2c(cc1C(C)C)/C(=N/NS(=O)(=O)c1ccc(C)cc1)C[C@H]1[C@](C)(CN3C(=O)c4c(Cl)c(Cl)c(Cl)c(Cl)c4C3=O)CCC[C@]21C | 4.82 | – | < 4.60 | < 4.60 | < 4.60 | < 4.60 | 4.82 | – | – | – | – | – | – | – | – | – | – | – | –
10 | CC(C)c1cc2c(cc1O)[C@@]1(C)CCC[C@@](C)(C=O)[C@@H]1CC2 [18-OXOFERRUGINOL] | 4.82 | – | < 4.60 | < 4.60 | < 4.60 | < 4.60 | 4.82 | – | – | – | – | – | – | – | – | – | – | – | –
11 | CCN(CC)CCCC(C)Nc1ccnc2cc(Cl)ccc12 (stereo not given) [CHLOROQUINE] | 7.64 | – | < 4.60 | < 4.60 | < 4.60 | < 4.60 | 6.16 | – | – | – | – | – | – | – | – | – | – | – | –
12 | CC(C)c1cc2c(cc1O)[C@@]1(C)CCCC(C)(C)[C@@H]1CC2 [FERRUGINOL] | 5.61 | 4.6 | < 4.60 | 4.94 | 4.71 | < 4.60 | 5.88 | 8.6 | < 1 µg/mL | < 1 µg/mL | > 65 | > 65 | > 65 | > 65 | 1.95 µg/mL (≈ 6.81 µM) | 4.2 µg/mL (≈ 14.7 µM) | 3.5 µg/mL (≈ 12.2 µM) | 6.05 | 15.6
13 | CC(C)=CCC[C@]1(C)C=Cc2c(O)c3c(c(CC=C(C)C)c2O1)O[C@]12C(=C[C@@H]4C[C@H]1C(C)(C)O[C@@]2(C/C=C(/C)C(=O)O)C4=O)C3=O [GAMBOGIC ACID] | – | – | > 5.70 | 6.62 | 6.68 | 6.68 | – | – | – | – | – | – | – | – | – | – | – | – | –
